pKi: −log10 of the molar value. Values joined by “and” are separate entries in the source; they are usually repeats but may differ in a detail not shown here. Equal entries are not always repeated.

Assay [1] concerns the target GABA-A receptor; anion channel. Description: Inhibition of [3H]- flumazenil binding to benzodiazepine receptor in bovine brain membranes. Type of assay: cell membranes. The procedure, abridged: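 Bovine brain membranes were freeze-thawed, washed by suspension and centrifugation in 50 mM tris-citrate pH 7.4, then used for competition binding against [3H]flumazenil. Specific binding inhibition was first measured at a fixed 10 µM. Protein was measured by the Lowry method.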

Assay [2] in a line: Ratio of Ki with out GABA and with GABA.
Assay [3] concerns the target GABA A receptor alpha-3/beta-2/gamma-2 (Rattus norvegicus, UniProt P18508+P20236+P63138). Put plainly: Inhibition of [3H]flumazenil binding to rat alpha-3-beta-2-gamma-2 GABA-A receptor subunits expressed in HEK293 cells. Type of assay: cell-based. The procedure, abridged:
(§1)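 Membranes came from HEK293 clonal lines expressing rat GABAA subtypes, grown in MEM/EBSS with 10% FCS, 2 mM glutamine and penicillin/streptomycin at 37 °C in 5% CO2. Membranes were homogenized and centrifuged (48 000 × g, 30 min, 4 °C) in 10 mM K-phosphate pH 7.4 and resuspended with 100 mM KCl. […] Nonspecific binding was defined with 10^-5 M diazepam. Results are the mean of three determinations.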

Assay [4] addresses GABA A receptor alpha-5/beta-3/gamma-2 (Rattus norvegicus) (UniProt P18508+P19969+P63079). Description: Inhibition of [3H]flumazenil binding to rat alpha-5-beta-3-gamma-2 GABA-A receptor subunits expressed in HEK293 cells at 10 uM. Type of assay: cell-based. In outline:
as §1

For assay [5], the target named is GABA-A receptor; alpha-1/beta-2/gamma-2 (Rattus norvegicus, UniProt P18508+P62813+P63138). Put plainly: Inhibition of [3H]flumazenil binding to rat alpha-1-beta-2-gamma-2 GABA-A receptor subunits expressed in HEK293 cells. Type of assay: cell-based. In outline: as §1
GABA-A receptor; alpha-1/beta-2/gamma-2, sequence (P18508 whole entry): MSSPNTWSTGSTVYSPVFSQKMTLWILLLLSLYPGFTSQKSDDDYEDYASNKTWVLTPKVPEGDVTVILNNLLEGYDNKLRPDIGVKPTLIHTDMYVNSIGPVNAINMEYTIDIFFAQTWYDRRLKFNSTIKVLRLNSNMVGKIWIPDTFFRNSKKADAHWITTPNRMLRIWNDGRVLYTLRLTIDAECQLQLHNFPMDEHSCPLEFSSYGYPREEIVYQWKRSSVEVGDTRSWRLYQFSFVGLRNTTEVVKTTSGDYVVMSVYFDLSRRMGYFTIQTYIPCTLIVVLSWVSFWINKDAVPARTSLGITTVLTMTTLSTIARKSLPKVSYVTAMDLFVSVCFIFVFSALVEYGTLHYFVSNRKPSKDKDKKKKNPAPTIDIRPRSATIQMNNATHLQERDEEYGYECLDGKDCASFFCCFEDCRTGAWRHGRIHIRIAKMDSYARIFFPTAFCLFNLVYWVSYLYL
GABA-A receptor; alpha-1/beta-2/gamma-2, sequence (P62813 whole entry): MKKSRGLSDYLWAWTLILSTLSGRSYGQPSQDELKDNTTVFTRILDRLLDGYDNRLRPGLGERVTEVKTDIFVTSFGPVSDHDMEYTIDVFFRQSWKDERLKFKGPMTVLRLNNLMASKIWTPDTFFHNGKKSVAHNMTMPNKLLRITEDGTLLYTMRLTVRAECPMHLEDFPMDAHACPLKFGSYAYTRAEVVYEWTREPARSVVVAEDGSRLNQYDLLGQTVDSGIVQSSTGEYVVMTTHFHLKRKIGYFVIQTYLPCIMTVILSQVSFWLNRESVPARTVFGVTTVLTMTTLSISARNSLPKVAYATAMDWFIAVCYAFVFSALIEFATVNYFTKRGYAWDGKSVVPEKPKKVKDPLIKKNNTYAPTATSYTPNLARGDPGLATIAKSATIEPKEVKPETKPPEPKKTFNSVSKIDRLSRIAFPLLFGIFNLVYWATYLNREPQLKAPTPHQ
GABA-A receptor; alpha-1/beta-2/gamma-2, sequence (P63138 whole entry): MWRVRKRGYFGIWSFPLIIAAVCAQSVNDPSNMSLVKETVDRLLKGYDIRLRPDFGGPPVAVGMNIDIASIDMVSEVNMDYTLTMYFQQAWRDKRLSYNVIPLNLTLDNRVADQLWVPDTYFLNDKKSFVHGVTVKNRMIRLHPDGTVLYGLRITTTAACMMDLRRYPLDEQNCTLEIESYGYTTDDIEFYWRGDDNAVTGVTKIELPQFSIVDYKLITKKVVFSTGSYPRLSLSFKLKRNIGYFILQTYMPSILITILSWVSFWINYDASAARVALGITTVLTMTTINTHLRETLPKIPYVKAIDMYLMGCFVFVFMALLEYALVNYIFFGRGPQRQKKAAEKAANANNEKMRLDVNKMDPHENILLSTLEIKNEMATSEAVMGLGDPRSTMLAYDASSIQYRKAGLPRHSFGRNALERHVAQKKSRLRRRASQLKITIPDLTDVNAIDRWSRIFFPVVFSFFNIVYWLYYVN

GABA A receptor alpha-3/beta-2/gamma-2, sequence (P18508 whole entry): as the sequence (P18508 whole entry) above
GABA A receptor alpha-3/beta-2/gamma-2, sequence (P20236 whole entry): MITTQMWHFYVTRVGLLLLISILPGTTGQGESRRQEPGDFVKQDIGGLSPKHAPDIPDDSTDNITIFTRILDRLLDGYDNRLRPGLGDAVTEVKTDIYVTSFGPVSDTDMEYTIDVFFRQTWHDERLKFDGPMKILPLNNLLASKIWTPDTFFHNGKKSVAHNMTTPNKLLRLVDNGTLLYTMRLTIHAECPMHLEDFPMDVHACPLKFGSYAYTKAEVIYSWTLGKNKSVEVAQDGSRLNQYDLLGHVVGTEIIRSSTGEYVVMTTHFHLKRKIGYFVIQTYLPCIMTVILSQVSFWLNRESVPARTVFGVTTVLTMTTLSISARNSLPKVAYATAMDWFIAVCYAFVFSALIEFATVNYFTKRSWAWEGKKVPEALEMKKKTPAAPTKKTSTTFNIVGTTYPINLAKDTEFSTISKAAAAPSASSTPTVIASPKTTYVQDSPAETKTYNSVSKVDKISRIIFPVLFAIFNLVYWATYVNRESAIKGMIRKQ
GABA A receptor alpha-3/beta-2/gamma-2, sequence (P63138 whole entry): as the sequence (P63138 whole entry) above

The term pKi denotes the Ki on a negative log10 scale, so that one unit is a factor of ten. High values mean a low Ki, low ones a high Ki. For orientation: inhibition means the drop in the measured response relative to a control, in per cent. A low value points to a weak effect. On to `O=C(C(=O)N1Cc2ccccc2C1)c1c[nH]c2ccccc12`, for which the negative logarithm of the Ki (pKi) is 6.91 in assay [1], 5.49 in assay [3] and 6.65 in assay [5]. In addition, the Ratio in assay [2] was 1.06 and 1.1. In assay [4], this compound returned an inhibition of 43%.

(Values after ChEMBL document CHEMBL1134525, “Novel N-(arylalkyl)indol-3-ylglyoxylylamides targeted as ligands of the benzodiazepine receptor: synthesis, biological evaluation, and molecular modeling analysis of the structure-activity relationships” (J Med Chem, 2001).)
